In brackets after ≈: the same amount, converted by molar mass.
Legend:
[1] = target: Human immunodeficiency virus type 1 reverse transcriptase (Human immunodeficiency virus 1) (UniProt Q72547); assay: Inhibition of HIV1 reverse transcriptase at 100 ug/ml incubated for 1 hr by ELISA method
Method in brief: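 Non-radioactive colorimetric ELISA: template/primer with dNTPs plus HIV-1 RT in lysis buffer ± compound (100 µg/mL), 1 h at 37 °C; RT-free buffer as negative control, nevirapine as positive control. Product captured on streptavidin plate 1 h at 37 °C, detected with anti-DIG-POD and ABTS, OD 405 nm.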

[2] = Spermicidal activity in liquefied human semen assessed as reduction in motile spermatozoa incubated at 37 degC for 30 mins; type: functional, Sperm; conditions: for minimal effective concentration: Homo sapiens, Sperm, Semen, 0.5 h, read-out: MEC
Method in brief: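 Compounds dissolved in minimal DMSO, diluted with 0.85% saline to 1.0% test solution; liquefied human semen mixed 1:5 with test solution, vortexed 10 s; motile sperm scored by phase-contrast microscopy over 60 s in five fields. MEC = lowest concentration immobilizing 100% of sperm, still immotile after dilution with nutrient medium.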

[3] = system: Trichomonas vaginalis; assay: Anti-trichomonas activity against MTZ-susceptible Trichomonas vaginalis incubated for 3 to 48 hrs by trypan blue exclusion assay; type: functional
Method in brief: (§1)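 Trichomonas vaginalis trophozoites (5 × 10^4/L as printed) in TYM medium; DMSO stocks (100.0 mg/mL) serially diluted in TYM to 0.1 mg/mL, DMSO/TYM vehicle controls. Anaerobic incubation at 37 °C; viability checked 3–48 h by microscopy (200×) with trypan blue exclusion. MIC = lowest concentration killing all cells within 48 h.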

[4] = system: Trichomonas vaginalis; assay: Anti-trichomonas activity against MTZ-resistant Trichomonas vaginalis incubated for 3 to 48 hrs by trypan blue exclusion assay; type: functional; method in brief: as §1
[5] = system: Candida albicans; assay: Antifungal activity against Candida albicans incubated for 48 hrs by broth micro-dilution method; type: functional
Method in brief: (§2)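 Broth microdilution per NCCLS guidelines in RPMI 1640 buffered with MOPS; starting inoculum 1–5 × 10^3 CFU/mL; plates incubated at 35 °C, MIC read after 48 h.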

[6] = system: Cryptococcus neoformans; assay: Antifungal activity against Cryptococcus neoformans incubated for 48 hrs by broth micro-dilution method; type: functional; method in brief: as §2
[7] = system: Sporothrix schenckii; assay: Antifungal activity against Sporothrix schenckii incubated for 48 hrs by broth micro-dilution method; type: functional; method in brief: as §2
[8] = system: Trichophyton mentagrophytes; assay: Antifungal activity against Trichophyton mentagrophytes incubated for 48 hrs by broth micro-dilution method; type: functional; method in brief: as §2
[9] = system: Aspergillus fumigatus; assay: Antifungal activity against Aspergillus fumigatus incubated for 48 hrs by broth micro-dilution method; type: functional; method in brief: as §2
[10] = system: Candida parapsilosis; assay: Antifungal activity against Candida parapsilosis ATCC 22019 incubated for 48 hrs by broth micro-dilution method; type: functional; conditions: Lodderomyces parapsilosis, ATCC 22019, 48 h; method in brief: as §2
[11] = system: HeLa; assay: Cytotoxicity against human HeLa cells assessed as reduction in cell viability at 200 ug/ml incubated for 24 hrs by MTT assay; type: cell-based
Method in brief: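 HeLa cells seeded at 5 × 10^4 per well, exposed 24 h to compound dilutions in culture medium or vehicle control; MTT (5 mg/mL in pH 7.4 buffer) added, formazan dissolved in DMSO, absorbance read at 540 nm.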

[12] = Effect on Lactobacillus jensenii ATCC 25258 62G assessed as effect on microbial proliferation at 200 ug/ml incubated for 24 hrs
Method in brief: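 L. jensenii ATCC 25258 (strain 62G) in 6% Rogosa SL broth with 0.132% acetic acid; serial compound dilutions or vehicle in triplicate, ~1000 CFU per well, 24 h at 37 °C, humidified 5% CO2; growth read as OD610, expressed relative to control = 100.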

[13] = system: Trichomonas vaginalis; assay: Resistance index, ratio of MIC for MTZ-resistant Trichomonas vaginalis to MIC for MTZ-susceptible Trichomonas vaginalis; type: functional
[14] = Cmax in New-Zealand rabbit at 33 mg/kg dosed through vaginal administration by LC-MS/MS method; type: ADME, organism-based, Oryctolagus cuniculus; design: dose 33 mg/kg; conditions: in vivo
Method in brief: (§3)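 Female New Zealand rabbits received a single vaginal dose of 33 mg/kg. Drug in plasma was quantified by LC-MS/MS on a C18 column with phenacetin as internal standard. For each plasma sample (50 µL), 200 µL of internal-standard solution (200 ng/mL phenacetin in acetonitrile) was added. Samples were mixed, centrifuged at 13,000 rpm for 20 min, and the supernatant injected. The method was validated to FDA bioanalytical criteria.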

[15] = AUC (0 to infinity) in New-Zealand rabbit at 33 mg/kg dosed through vaginal administration by LC-MS/MS method; type: ADME, organism-based, Oryctolagus cuniculus; design: dose 33 mg/kg, time infinity; conditions: in vivo; method in brief: as §3
[16] = Tmax in New-Zealand rabbit at 33 mg/kg dosed through vaginal administration by LC-MS/MS method; type: ADME, organism-based, Oryctolagus cuniculus; conditions: in vivo; method in brief: as §3
[17] = Terminal half life in New-Zealand rabbit at 33 mg/kg dosed through vaginal administration by LC-MS/MS method; type: ADME, organism-based, Oryctolagus cuniculus; conditions: in vivo, read-out: beta t1/2 (converted); method in brief: as §3
[18] = system: Oryctolagus cuniculus; assay: Drug level in plasma of New-Zealand rabbit at 33 mg/kg dosed through vaginal administration by LC-MS/MS method; type: ADME, organism-based; conditions: in vivo, other; method in brief: as §3
[19] = Stability in simulated vaginal fluid at pH 4.2 at 200 ng/ml by LC-MS/MS method; conditions: buffer
[20] = system: Oryctolagus cuniculus; assay: Apparent […] volume of distribution in New-Zealand rabbit at 33 mg/kg dosed through vaginal administration by LC-MS/MS method; type: ADME, organism-based; conditions: in vivo; method in brief: as §3

CCCCNC(=S)N1CCN(CCC(=O)c2ccccc2)CC1
inhibition [1]: 72.3%
MEC [2]: 0.01%
minimal effective concentration [2]: 300 µM
MIC [3]: 46.7 µM (≈ 15.6 µg/mL)
MIC [4]: 188 µM (≈ 62.6 µg/mL)
MIC [5]: 74.8 µM (≈ 24.9 µg/mL)
MIC [6]: 9.34 µM (≈ 3.11 µg/mL)
MIC [7]: > 81.2 µM
MIC [8]: 9.34 µM (≈ 3.11 µg/mL)
MIC [9]: > 81.2 µM
MIC [10]: > 81.2 µM
Activity [11]: Non-toxic
Activity [12]: Non-toxic
Ratio [13]: 4
Cmax [14]: 4.43 ng/mL
AUC(0-inf) [15]: 14.7 ng·h/mL
Tmax [16]: 0.75 h
half-life [17]: 4.67 h
Drug uptake [18]: Not Active
Stability [19]: > 1 h

CCCCCCCCCc1ccc(OCCOCCOCCOCCOCCOCCOCCOCCOCCO)cc1 [NONOXYNOL 9]
MEC [2]: 0.05%
minimal effective concentration [2]: 810 µM
MIC [3]: 81.2 µM (≈ 50.1 µg/mL)
MIC [4]: 122 µM (≈ 75.1 µg/mL)
MIC [5]: > 81.2 µM
MIC [6]: > 81.2 µM
MIC [7]: > 81.2 µM
MIC [8]: > 81.2 µM
MIC [9]: > 81.2 µM
MIC [10]: > 81.2 µM
Cmax [14]: 3.66 ng/mL
AUC(0-inf) [15]: 12.9 ng·h/mL
Tmax [16]: 1 h
Vd/F [20]: 7931.32 L/kg
half-life [17]: 1.59 h
Drug uptake [18]: Not Active
Stability [19]: > 1 h

— ChEMBL document CHEMBL3612038, “N-Alkyl/aryl-4-(3-substituted-3-phenylpropyl)piperazine-1-carbothioamide as dual-action vaginal microbicides with reverse transcriptase inhibition” (Eur J Med Chem, 2015)
